Article PMC11734723 (Science Advances, 2025)
Like-named read-outs stand apart in the source and are kept apart here.

Assays:
[1] = system: Human PBMCs; test: TRAP staining, multinucleation and cell size of human PBMC-derived osteoclasts; format: cell-based; details: ELP-004 100 nM; for effect on multinucleation: 14 days
Method in brief: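 Human PBMCs were grown with human mCSF (50 ng/ml) plus RANKL (100 ng/ml), or RANKL (1 ng/ml) with TNFα (2 ng/ml), ±test compound (100 nM), for 14 days. Cells were fixed with 2% PFA (30 min, RT) and stained for TRAP with ELF-97 (200 µM) in acetate/nitrite/tartrate buffer (15 min, RT). After permeabilisation, nuclei were counterstained with 7-AAD. Confocal images were scored for TRAP intensity, TRAP-positive cells and nuclei per cell.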

[2] = system: murine BMSMCs; format: cell-based, mouse; details: ELP-004 100 nM
[3] = target: T1, TRPC7 (Homo sapiens, UniProt Q9HCX4); test: Carbachol-induced Sr2+ entry in TRPC7-overexpressing HEK293 cells; format: cell-based; details: read-out: IC50 of Cch-induced Sr2+ entry; Cch 100 nM, Sr2+ 3 mM
T1 sequence (Q9HCX4 1-862): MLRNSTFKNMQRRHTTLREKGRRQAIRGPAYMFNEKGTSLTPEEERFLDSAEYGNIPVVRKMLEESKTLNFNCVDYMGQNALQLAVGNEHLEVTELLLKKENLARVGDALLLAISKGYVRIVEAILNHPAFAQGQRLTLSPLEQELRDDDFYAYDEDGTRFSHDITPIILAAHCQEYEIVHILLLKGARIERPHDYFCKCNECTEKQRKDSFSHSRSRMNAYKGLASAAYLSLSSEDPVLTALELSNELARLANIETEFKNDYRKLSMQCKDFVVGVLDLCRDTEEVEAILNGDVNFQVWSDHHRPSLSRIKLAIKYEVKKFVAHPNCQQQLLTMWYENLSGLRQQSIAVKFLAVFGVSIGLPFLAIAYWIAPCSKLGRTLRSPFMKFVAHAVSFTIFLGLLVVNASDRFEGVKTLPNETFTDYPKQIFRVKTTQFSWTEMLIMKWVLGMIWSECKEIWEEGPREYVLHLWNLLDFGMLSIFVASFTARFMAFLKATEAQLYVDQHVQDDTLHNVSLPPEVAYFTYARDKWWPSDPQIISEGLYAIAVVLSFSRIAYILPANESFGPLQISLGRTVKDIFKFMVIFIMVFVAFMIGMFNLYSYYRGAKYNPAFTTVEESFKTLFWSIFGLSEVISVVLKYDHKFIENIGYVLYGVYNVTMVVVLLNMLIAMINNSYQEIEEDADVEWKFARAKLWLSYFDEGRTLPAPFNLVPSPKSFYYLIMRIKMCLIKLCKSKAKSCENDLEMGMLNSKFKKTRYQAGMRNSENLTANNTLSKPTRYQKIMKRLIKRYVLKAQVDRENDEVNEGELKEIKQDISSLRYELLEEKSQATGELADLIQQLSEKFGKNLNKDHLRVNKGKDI
Method in brief: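 HEK293 cells were electroporated with GFP-tagged TRPC4, TRPC5 or TRPC7, plated after 24 h and cultured 48 h under selection; only high-GFP cells were analysed. Coverslip cells were loaded with Fura2 (2 µM) and treated with carbachol (100 nM) plus test compound (0 to 100 µM). Entry was measured after adding Sr²⁺ (3 mM), read as the 340/380 ratio; n = 3 to 5.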

[4] = system: Human PBMCs; test: Basal Ca2+ and Ca2+ oscillations in human PBMC-derived osteoclasts; format: cell-based; details: ELP-004 100 nM; for effect on basal Ca2+ levels: 14 days
Method in brief: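 Human PBMCs cultured in αMEM with 10% FBS and human mCSF (50 ng/ml). At 24 h, RANKL (1 or 100 ng/ml) was added; 2–3 days later, human TNFα (2 ng/ml) and test compound (100 nM) were added where indicated. On day 14, coverslip cells were Fura2-loaded (2 µM, 30 min, RT) in buffer with 1 mM Ca²⁺ (pH 7.2) and de-esterified 30 min. Basal 340/380 ratio was recorded 3–5 min in 30–50 cells and plotted against variance.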

[5] = target: STIM1/Orai1 (Homo sapiens, UniProt Q13586); test: Store-operated Ca2+ entry; format: cell-based; details: Tg 2 μM, 1 mM Ca2+, ELP-004 0 to 1 mM
STIM1/Orai1, sequence (Q13586 23-685, species assumed): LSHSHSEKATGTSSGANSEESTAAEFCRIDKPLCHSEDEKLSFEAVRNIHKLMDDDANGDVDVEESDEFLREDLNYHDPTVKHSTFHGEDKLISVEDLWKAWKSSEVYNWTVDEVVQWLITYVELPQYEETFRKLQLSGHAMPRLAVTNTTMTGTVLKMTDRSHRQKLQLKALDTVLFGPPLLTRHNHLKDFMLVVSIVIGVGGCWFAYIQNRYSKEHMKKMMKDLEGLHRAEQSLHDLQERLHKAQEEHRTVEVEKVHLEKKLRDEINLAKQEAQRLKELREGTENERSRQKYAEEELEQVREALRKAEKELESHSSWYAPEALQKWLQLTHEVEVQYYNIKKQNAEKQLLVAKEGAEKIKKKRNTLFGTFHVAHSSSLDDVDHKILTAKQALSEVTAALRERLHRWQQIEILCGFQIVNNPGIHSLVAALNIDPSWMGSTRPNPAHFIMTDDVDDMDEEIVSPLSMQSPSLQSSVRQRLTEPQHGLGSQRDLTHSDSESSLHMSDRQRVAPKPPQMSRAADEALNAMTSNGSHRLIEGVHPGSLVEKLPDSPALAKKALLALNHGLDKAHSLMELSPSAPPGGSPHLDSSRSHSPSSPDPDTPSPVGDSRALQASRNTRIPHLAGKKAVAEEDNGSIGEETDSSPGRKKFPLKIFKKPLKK
Method in brief: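 STIM1–YFP was electroporated into HEK293 cells, which were selected with puromycin (5 µg/ml) and cloned for highest YFP. Orai1–CFP was then added, followed by G418 selection and cloning for highest YFP/CFP and screening for SOCE. Fura2-loaded cells (2 µM, 30 min, RT) were held 10 min in Ca²⁺-free pH 7.2 buffer with thapsigargin (2 µM) and test compound. After baseline, 1 mM Ca²⁺ was added; the read-out was the 340/380 ratio.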

Which results are given for `CCC(=O)N(C)c1ccc(Cl)c(Cl)c1` [ELP-004]?
effect on multinucleation ([1]; RANKL): significantly inhibited; effect on intensity of TRAP+ cells ([1]; RANKL): not intensity; effect on number of TRAP+ cells ([1]; RANKL): inhibited the number; effect on cell size ([1]; TNFα-induced osteoclasts): significantly reduced; effect on multinucleation ([1]; TNFα/RANKL): significantly inhibited; effect on intensity of TRAP+ cells ([1]; TNFα/RANKL): inhibited; effect on number of TRAP+ cells ([1]; TNFα/RANKL): inhibited; effect on TRAP intensity ([2]; LTB4/RANKL): completely prevented the increase; effect on number of TRAP-positive cells ([2]; LTB4/RANKL): no effect; effect on multinucleation ([2]; LTB4/RANKL, days 7 and 14): significant ELP-004–induced decreases; effect on TRAP intensity ([2]; RANKL (100 ng/ml)): no impact; effect on number of TRAP-positive cells ([2]; RANKL (100 ng/ml)): no impact; effect on number of TRAP-positive cells ([2]; TNFα (2 ng/ml)/RANKL (1 ng/ml)): no significant effect; effect on TRAP intensity increases ([2]; TNFα/RANKL): severely attenuated; effect on number of multinuclear cells ([2]; TNFα/RANKL, P < 0.0005): significantly attenuated; effect on TRAP-positive cells ([2]; mCSF (50 ng/ml) only): no effect; effect on TRAP-positive cells ([2]; mCSF + RANKL (1 ng/ml)): no effect; IC50 [3]: 22.8 nM; effect on basal Ca2+ levels ([4]; RANKL (100 ng/ml)): significantly lowered; effect on Ca2+ oscillations ([4]; RANKL alone): no effect; effect on basal Ca2+ levels ([4]; TNFα (2 ng/ml)/RANKL (1 ng/ml)): significantly lowered; effect on Ca2+ oscillation generation ([4]; TNFα/RANKL): significantly lowered; effect on STIM1/Orai1-mediated Ca2+ entry [5]: largely unaffected
